Consider 20 molecules from ChEMBL document CHEMBL1212834, “Pyrido[2,3-b]pyrazines, discovery of TRPV1 antagonists with reduced potential for the formation of reactive metabolites” (Bioorg Med Chem Lett, 2010).

The source made the active and inactive calls. The rule behind the calls is not given here. A value given as a limit tells only on which side of the number the result lay.

Data set [1] addresses Transient receptor potential cation channel subfamily V member 1 (Homo sapiens, UniProt Q8NER1). Put plainly: Antagonist activity at human TRPV1 assessed as inhibition of capsaicin-induced receptor activation by FLIPR assay. In kind it is functional. The gist of the method: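 Human TRPV1 activated by capsaicin; inhibition read by FLIPR. IC50 is the mean of ≥3 experiments.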

For data set [2], the target named is Transient receptor potential cation channel subfamily V member 1 (Rattus norvegicus, UniProt O35433). In kind it is functional, tissue-based, Sprague-Dawley, Dorsal root ganglion.
Transient receptor potential cation channel subfamily V member 1 (Rattus norvegicus, UniProt O35433), sequence (O35433 whole entry): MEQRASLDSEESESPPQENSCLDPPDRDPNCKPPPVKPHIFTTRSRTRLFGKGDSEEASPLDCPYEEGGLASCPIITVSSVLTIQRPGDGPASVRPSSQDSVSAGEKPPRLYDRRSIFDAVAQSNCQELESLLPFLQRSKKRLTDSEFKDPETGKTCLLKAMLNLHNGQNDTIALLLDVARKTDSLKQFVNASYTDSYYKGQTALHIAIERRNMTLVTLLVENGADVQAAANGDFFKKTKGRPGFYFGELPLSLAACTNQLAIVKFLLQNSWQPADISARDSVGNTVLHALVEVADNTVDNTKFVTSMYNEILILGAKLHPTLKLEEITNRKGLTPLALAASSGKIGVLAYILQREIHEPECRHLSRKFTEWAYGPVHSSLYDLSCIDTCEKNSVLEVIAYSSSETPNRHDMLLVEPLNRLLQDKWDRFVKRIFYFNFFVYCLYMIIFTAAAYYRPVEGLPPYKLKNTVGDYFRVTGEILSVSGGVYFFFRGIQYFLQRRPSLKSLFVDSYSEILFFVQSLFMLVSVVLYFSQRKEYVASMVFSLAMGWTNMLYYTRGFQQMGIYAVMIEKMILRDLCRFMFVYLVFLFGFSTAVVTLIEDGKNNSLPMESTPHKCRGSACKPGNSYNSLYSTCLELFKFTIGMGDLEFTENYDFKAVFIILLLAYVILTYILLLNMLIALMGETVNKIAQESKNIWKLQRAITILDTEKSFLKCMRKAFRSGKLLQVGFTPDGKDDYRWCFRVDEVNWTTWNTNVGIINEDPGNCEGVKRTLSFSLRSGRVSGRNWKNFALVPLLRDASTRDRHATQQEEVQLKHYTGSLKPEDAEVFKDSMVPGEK
A short description of data set [3]: Metabolic stability in rat liver microsomes assessed as compound remaining after 10 min. Particulars: read-out: Stability. In kind it is ADME, Microsome. (Liver microsomes are vesicles of endoplasmic reticulum, rich in cytochrome P450 enzymes.)
The test system of data set [4] is Rattus norvegicus. Put plainly: Antiinflammatory activity in Sprague-Dawley rat assessed as inhibition of carrageenan-induced thermal hyperalgesia at 1 mg/kg, po administered 3.5 hrs after carrageenan challenge measured after 5 hrs. Type of data set: functional. The procedure, abridged: (§1)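 Rat carrageenan-induced thermal hyperalgesia. Dosed orally as a suspension in 0.5% methocel; % inhibition reported at each dose.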

Data set [5] concerns Rattus norvegicus. Nature of the data set: Antiinflammatory activity in Sprague-Dawley rat assessed as inhibition of carrageenan-induced thermal hyperalgesia at 3 mg/kg, po administered 3.5 hrs after carrageenan challenge measured after 5 hrs. In kind it is functional. The gist of the method: as §1
In data set [6] the test system is Rattus norvegicus. Nature of the data set: Plasma concentration in Sprague-Dawley rat carrageenan-induced thermal hyperalgesia model at 1 mg/kg, po. Type of data set: ADME, organism-based. As to conditions: in vivo. On the set-up: dose 1 mg/kg, route oral. The gist of the method:
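Plasma sampled immediately after the carrageenan thermal hyperalgesia experiment, following oral dosing as a suspension in 0.5% methocel.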

Data set [7] deals with Rattus norvegicus. Nature of the data set: Plasma concentration in Sprague-Dawley rat carrageenan-induced thermal hyperalgesia model at 3 mg/kg, po. In kind it is ADME, organism-based. Also noted: dose 3 mg/kg, route oral. As to conditions: in vivo. The procedure, abridged: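 Rats given compound orally as a suspension in 0.5% methocel in the carrageenan-induced thermal hyperalgesia model. Plasma sampled immediately after the CITH experiment.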

A short description of data set [8]: Inhibition of MAOB.
Data set [9] deals with Liver microsomes. Put plainly: Metabolic stability in human liver microsomes assessed per mg of protein after 1 hr.
The subject of data set [10] is Rattus norvegicus. Put plainly: Antiinflammatory activity in Sprague-Dawley rat assessed as inhibition of carrageenan-induced thermal hyperalgesia at 0.3 mg/kg, po administered 3.5 hrs after carrageenan challenge measured after 5 hrs. Type of data set: functional. The procedure, abridged:
as §1

For data set [11], the species on record is Rattus norvegicus. Particulars: 20 mg/kg.

Transient receptor potential cation channel subfamily V member 1 (Homo sapiens, UniProt Q8NER1), sequence (Q8NER1 whole entry): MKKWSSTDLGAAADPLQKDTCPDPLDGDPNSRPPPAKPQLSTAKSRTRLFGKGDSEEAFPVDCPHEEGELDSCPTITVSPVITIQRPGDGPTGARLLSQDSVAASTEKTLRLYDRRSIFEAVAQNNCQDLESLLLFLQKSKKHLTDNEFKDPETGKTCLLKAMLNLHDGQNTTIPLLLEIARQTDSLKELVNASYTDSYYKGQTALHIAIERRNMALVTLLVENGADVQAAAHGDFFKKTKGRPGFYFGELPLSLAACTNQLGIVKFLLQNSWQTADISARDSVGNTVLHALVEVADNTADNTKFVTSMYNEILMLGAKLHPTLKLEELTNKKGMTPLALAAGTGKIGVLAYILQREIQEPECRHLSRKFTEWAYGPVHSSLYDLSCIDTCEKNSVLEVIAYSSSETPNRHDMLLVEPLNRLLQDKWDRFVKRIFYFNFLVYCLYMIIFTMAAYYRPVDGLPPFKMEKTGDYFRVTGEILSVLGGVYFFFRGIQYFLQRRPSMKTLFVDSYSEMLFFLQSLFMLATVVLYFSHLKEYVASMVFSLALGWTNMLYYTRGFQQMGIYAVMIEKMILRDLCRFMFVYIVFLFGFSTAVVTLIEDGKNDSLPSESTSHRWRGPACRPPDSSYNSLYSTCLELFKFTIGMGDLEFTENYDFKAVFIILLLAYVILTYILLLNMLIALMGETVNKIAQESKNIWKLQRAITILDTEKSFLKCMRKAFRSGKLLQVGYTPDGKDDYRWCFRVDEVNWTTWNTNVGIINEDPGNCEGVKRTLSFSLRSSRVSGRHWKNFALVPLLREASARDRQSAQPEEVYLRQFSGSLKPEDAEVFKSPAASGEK

By IC50 is commonly meant the concentration at which inhibition is half-maximal. `N#Cc1cnc(-c2cnc3c(Nc4ccc(C(F)(F)F)cn4)ccnc3n2)c(C(F)(F)F)c1`: the IC50 in data set [1] is 0.015 µM; in data set [2] it was “Not Active”.

For orientation: inhibition in vivo means the drop in the measured response relative to a control, in per cent. Regarding `FC(F)(F)c1ccc(Nc2ccnc3nc(-c4ncccc4C(F)(F)F)ccc23)nc1`, the IC50 in data set [2] (read-out: IC50) turned out to be 0.0032 µM. Besides, the remaining at 10 min in data set [3] was 100%. In data set [4], the inhibition in vivo at 1 mg/kg was found to be 66%. The inhibition in vivo at 3 mg/kg in data set [5] amounted to 115%. Besides, the concentration in data set [6] is 300 nM; in data set [7], 1400 nM. In data set [8], this molecule displayed an INH of 2.2 nM. This molecule also gave a Stability in [9] of 169 pmol.

Turning to `FC(F)(F)c1cnc(Nc2ccnc3nc(-c4ncccc4C(F)(F)F)ccc23)nc1`, the IC50 in data set [1] is 0.0044 µM; in [2] (read-out: IC50), 0.0046 µM. Further, in data set [3], the remaining at 10 min was determined as 100%. The inhibition in vivo at 3 mg/kg in [5] came out at 78%. Also, the Stability in [9] is 204 pmol.

Take `NC(=O)c1nc(Nc2ccnc3nc(-c4ncccc4C(F)(F)F)ccc23)ncc1C(F)(F)F`: the figures for the IC50 in data set [1] and in data set [2] were 0.0487 µM and “Not Active”, respectively.

For the molecule `O=C(O)c1ccnc(-c2ccc3c(Nc4ccc(C(F)(F)F)cn4)ccnc3n2)c1C(F)(F)F`, the IC50 in data set [1] was 0.607 µM; in [2], “Not Active”.

In the case of `FC(F)(F)c1csc(Nc2ccnc3nc(-c4ncccc4C(F)(F)F)ccc23)n1`, the IC50 in data set [1] is 0.047 µM; in [2], “Not Active”.

With `FC(F)(F)c1cnc(Nc2ccnc3nc(-c4ncccc4C(F)(F)F)ccc23)nc1Cl`, the values for the IC50 in data set [1] and in [2] were 0.081 µM and “Not Active”, respectively.

`FC(F)(F)c1ccc(Nc2ccnc3nc(-c4ncsc4C(F)(F)F)ccc23)nc1`: the IC50 is 0.012 µM in data set [1] and “Not Active” in data set [2]. Moreover, the remaining at 10 min in [3] is 100%. Besides, the Stability in [9] amounted to 356 pmol.

For the molecule `FC(F)(F)c1ccc(Nc2ccnc3nc(-c4ncc(Br)cc4C(F)(F)F)cnc23)nc1`, the IC50 was 0.03 µM in data set [1] and “Not Active” in data set [2].

For `FC(F)(F)c1cnc(Nc2ccnc3nc(-c4ncccc4C(F)(F)F)ccc23)cn1`, the half-maximal inhibitory concentration (IC50) in data set [1] was 0.0055 µM; in data set [2] (read-out: IC50) it was 0.0063 µM.

Consider `FC(F)(F)c1ccc(Nc2ccnc3nc(-c4ncccc4C(F)(F)F)cnc23)nc1`, for which the concentration for half-maximal inhibition (IC50) was 0.0002 µM in [1] and “Not Active” in data set [2]. In addition, in data set [3], the remaining at 10 min turned out to be 100%. For the same molecule, the inhibition in vivo at 3 mg/kg in [5] was 134%. For the same molecule, the inhibition in vivo at 0.3 mg/kg in [10] was found to be 85%. Moreover, the Stability in data set [9] is recorded as less than 5 pmol.

As for `COc1ccc2cc([C@H](C)C(=O)O)ccc2c1`, the inhibition entry in data set [11] was “Active”.

As for `NC(=O)c1ccnc(-c2ccc3c(Nc4ccc(C(F)(F)F)cn4)ccnc3n2)c1C(F)(F)F`, the half-maximal inhibitory concentration (IC50) in data set [1] was 0.013 µM; in data set [2], “Not Active”.

On to `FC(F)(F)c1ccc(Nc2ccnc3nc(-c4ccncc4C(F)(F)F)ccc23)nc1`, for which the IC50 in data set [1] is 0.161 µM; in data set [2], “Not Active”.

For `O=C(O)c1nc(Nc2ccnc3nc(-c4ncccc4C(F)(F)F)ccc23)ncc1C(F)(F)F`, the results for the IC50 in data set [1] and in data set [2] were 1.45 µM and “Not Active”, respectively.

In the case of `C[C@@H]1CN(c2ncccc2C(F)(F)F)CCN1C(=O)Nc1ccc(C(F)(F)F)cc1`, the INH in data set [8] turned out to be 17 nM.

`FC(F)(F)c1ccc(Nc2ccnc3nc(-c4ncncc4C(F)(F)F)ccc23)nc1`: the results for the IC50 in [1] and in data set [2] were 0.134 µM and “Not Active”, respectively.

Regarding `FC(F)(F)c1ccc(Nc2ccnc3nc(-c4nnccc4C(F)(F)F)ccc23)nc1`, the half-inhibitory concentration (IC50) stood at 0.0084 µM in [1] and 0.0071 µM in [2] (read-out: IC50).

On to `N#Cc1nc(Nc2ccnc3nc(-c4ncccc4C(F)(F)F)ccc23)ncc1C(F)(F)F`, for which the results for the IC50 in data set [1] and in data set [2] were 0.0254 µM and “Not Active”, respectively.

With `O=C(O)c1cnc(-c2cnc3c(Nc4ccc(C(F)(F)F)cn4)ccnc3n2)c(C(F)(F)F)c1`, the results for the IC50 in data set [1] and in [2] were 0.027 µM and “Not Active”, respectively.
